Test results: ChEMBL document CHEMBL1157464, “1-[(3-Aryloxy-3-aryl)propyl]-1H-imidazoles, new imidazoles with potent activity against Candida albicans and dermatophytes. Synthesis, structure-activity relationship, and molecular modeling studies” (J Med Chem, 2008)
≈ marks a conversion by molar mass, not a printed value.

Tests used:
[1] = Cytotoxicity against human K562 cells after assessed as reduction of cell viability 24 hrs by MTT assay; type: cell-based
Outline: (§1)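 U937 and K562 cells, from ATCC, plated at 5 × 10^4/mL in phenol-red-free RPMI-1640 with 20% FBS and penicillin/streptomycin. Compounds added 2 h later at 25–100 µg/mL, then 24 h at 37 °C. MTT at 1 mg/mL for 3 h, formazan dissolved in isopropanol with 0.1 N HCl, absorbance read at 570 nm. CC50 is the concentration reducing viability by 50% versus the drug-free control.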

[2] = tested on: Candida albicans; assay: Antifungal activity against Candida albicans ATCC 10261 at 35 degC after 48 hrs by broth microdilution test; type: functional; settings: Candida albicans, ATCC 10261, 48 h; for MIC: read-out: MIC; for MIC50: read-out: MIC50; for MIC90: read-out: MIC90
Outline: (§2)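 Broth microdilution per NCCLS M27-A2. Stocks in 100% DMSO, diluted in RPMI 1640 with 0.165 M MOPS at pH 7.0; final range 0.25–128 µg/mL. Inoculum 1000–5000 cells/mL from SDA subcultures. […] C. parapsilosis ATCC22019 served as QC strain.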

[3] = Cytotoxicity against human U937 cells assessed as reduction of cell viability after 24 hrs by MTT assay; type: cell-based, U-937; outline: as §1
[4] = tested on: Candida albicans; assay: Antifungal activity against Candida albicans ATCC 10261 at 35 degC after 48 to 96 hrs by broth microdilution test; type: functional; settings: for MFC: Candida albicans, ATCC 10261, read-out: MFC
Outline: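 Minimal fungicidal concentration for Candida. […] MFC is the lowest concentration allowing fewer than two colonies (99% killing).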

[5] = tested on: Candida parapsilosis; assay: Antifungal activity against Candida parapsilosis ATCC 22019 at 35 degC after 48 hrs by broth microdilution test; type: functional; settings: Lodderomyces parapsilosis, ATCC 22019, 48 h; for MFC: read-out: MFC; for MIC: read-out: MIC; outline: as §2
[6] = tested on: Candida albicans; assay: Antifungal activity against fluconazole-resistant Candida albicans isolated from oropharyngeal or vaginal disease patient after 48 hrs by broth microdilution test; type: functional
[7] = tested on: Arthrodermataceae; assay: Antifungal activity against dermatophytes at 28 degC after 48 to 96 hrs by broth microdilution test
[8] = tested on: Arthrodermataceae; assay: Antifungal activity against dermatophytes at 28 degC after 5 days by broth microdilution test; settings: for MFC: Arthrodermataceae
[9] = tested on: Arthrodermataceae; assay: Antifungal activity against dermatophytes at 28 degC after 7 days by broth microdilution test; type: functional; settings: 168 h
Outline: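 Ten clinical isolates (two M. canis, five M. gypseum, three T. mentagrophytes) tested by NCCLS M38-A broth microdilution in MOPS-buffered RPMI 1640, pH 7.0, over 0.25–128 µg/mL. Conidial/hyphal suspension from PDA slants (28 °C, 7 days) adjusted to 65–70% transmittance at OD530, then diluted 1:50.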

[10] = tested on: Candida albicans; assay: Antifungal activity against fluconazole-sensitive Candida albicans Fe40 at 35 degC after 48 hrs by broth microdilution test; type: functional; outline: as §2

Structure (SMILES) | MIC [2] | MIC50 [2] | MIC90 [2] | MIC [5] | MIC [9] | MIC50 [9] | MIC90 [9] | CC50 at 24 h [1] | CC50 at 24 h [3] | MFC50 [4] | MFC90 [4] | MFC [4] | MFC [5] | MIC [6] | MFC50 [7] | MFC90 [8] | MFC [8] | MIC [10]
C[C@@H](c1ncncc1F)[C@](O)(Cn1cncn1)c1ccc(F)cc1F [VORICONAZOLE] | 0.89 µg/mL (≈ 2.55 µM) | 0.25 µg/mL (≈ 0.716 µM) | > 1 µg/mL | 0.015 µg/mL (≈ 0.0429 µM) | 0.03 µg/mL (≈ 0.0859 µM) | 0.016 µg/mL (≈ 0.0458 µM) | 0.06 µg/mL (≈ 0.172 µM) |  |  | >16 µg/mL | >16 µg/mL | 26 µg/mL (≈ 74.4 µM) | 0.125 µg/mL (≈ 0.358 µM) | 16 µg/mL (≈ 45.8 µM) | 1 µg/mL (≈ 2.86 µM) | 1 µg/mL (≈ 2.86 µM) | 0.9 µg/mL (≈ 2.58 µM) | 0.016 µg/mL (≈ 0.0458 µM)
Clc1ccc(C(CCn2ccnc2)Oc2c(Cl)cccc2Cl)cc1 (centres undefined) | 5 µg/mL (≈ 13.1 µM) | 2 µg/mL (≈ 5.24 µM) | 8 µg/mL (≈ 21 µM) | 1 µg/mL (≈ 2.62 µM) |  |  |  | 135 µM | 271 µM | 8 µg/mL (≈ 21 µM) | 16 µg/mL (≈ 41.9 µM) | 14.7 µg/mL (≈ 38.5 µM) | 4 µg/mL (≈ 10.5 µM) | 6.8 µg/mL (≈ 17.8 µM) |  |  |  | 2 µg/mL (≈ 5.24 µM)
Clc1ccc(C(CCn2ccnc2)Oc2cc(Cl)cc(Cl)c2)cc1 (centres undefined) | 7.7 µg/mL (≈ 20.2 µM) | 8 µg/mL (≈ 21 µM) | 16 µg/mL (≈ 41.9 µM) | 1 µg/mL (≈ 2.62 µM) | 5 µg/mL (≈ 13.1 µM) | 4 µg/mL (≈ 10.5 µM) | 8 µg/mL (≈ 21 µM) | 135 µM | 180 µM | 16 µg/mL (≈ 41.9 µM) | 16 µg/mL (≈ 41.9 µM) | 16.5 µg/mL (≈ 43.2 µM) | 4 µg/mL (≈ 10.5 µM) |  | 8 µg/mL (≈ 21 µM) | 16 µg/mL (≈ 41.9 µM) | 10 µg/mL (≈ 26.2 µM) | 
Clc1ccc(C(CCn2ccnc2)Oc2ccccc2Cl)cc1 (centres undefined) | 7.7 µg/mL (≈ 22.2 µM) | 8 µg/mL (≈ 23 µM) | 8 µg/mL (≈ 23 µM) | 4 µg/mL (≈ 11.5 µM) |  |  |  | 205 µM | 209 µM | 32 µg/mL (≈ 92.2 µM) | 32 µg/mL (≈ 92.2 µM) | 27 µg/mL (≈ 77.8 µM) | 32 µg/mL (≈ 92.2 µM) | 8 µg/mL (≈ 23 µM) |  |  |  | 8 µg/mL (≈ 23 µM)

Further lines, with some results ahead:

MIC [2] | MIC50 [2] | MIC90 [2] | MIC [5] | MIC [9] | MIC50 [9] | MIC90 [9] | Structure (SMILES) | CC50 at 24 h [1] | CC50 at 24 h [3] | MFC50 [4] | MFC90 [4] | MFC [4] | MFC [5] | MIC [6] | MFC50 [7] | MFC90 [8] | MFC [8] | MIC [10]
18.5 µg/mL (≈ 52.1 µM) | 8 µg/mL (≈ 22.5 µM) | 32 µg/mL (≈ 90.2 µM) | 8 µg/mL (≈ 22.5 µM) |  |  |  | CC(C)c1ccc(OC(CCn2ccnc2)c2ccc(Cl)cc2)cc1 (centres undefined) | 138 µM | 208 µM | 32 µg/mL (≈ 90.2 µM) | 32 µg/mL (≈ 90.2 µM) | 25.5 µg/mL (≈ 71.9 µM) | 32 µg/mL (≈ 90.2 µM) |  |  |  |  | 
22.3 µg/mL (≈ 71.3 µM) | 16 µg/mL (≈ 51.2 µM) | 32 µg/mL (≈ 102 µM) | 4 µg/mL (≈ 12.8 µM) |  |  |  | Cc1ccc(OC(Cn2ccnc2)c2ccc(Cl)cc2)cc1 (centres undefined) | 99 µM | 150 µM |  |  | 32 µg/mL (≈ 102 µM) |  |  |  |  |  | 
8.7 µg/mL (≈ 27.2 µM) | 4 µg/mL (≈ 12.5 µM) | 16 µg/mL (≈ 49.9 µM) | 4 µg/mL (≈ 12.5 µM) |  |  |  | CCc1ccc(OC(CCn2ccnc2)c2ccc(C)cc2)cc1 (centres undefined) | 136 µM | 152 µM | 32 µg/mL (≈ 99.9 µM) | 32 µg/mL (≈ 99.9 µM) | 28 µg/mL (≈ 87.4 µM) | 8 µg/mL (≈ 25 µM) |  |  |  |  | 
11.9 µg/mL (≈ 32.9 µM) | 16 µg/mL (≈ 44.3 µM) | 16 µg/mL (≈ 44.3 µM) | 1 µg/mL (≈ 2.77 µM) | 5.6 µg/mL (≈ 15.5 µM) | 4 µg/mL (≈ 11.1 µM) | 8 µg/mL (≈ 22.1 µM) | Cc1ccc(C(CCn2ccnc2)Oc2cc(Cl)cc(Cl)c2)cc1 (centres undefined) | 98 µM | 160 µM | 16 µg/mL (≈ 44.3 µM) | 64 µg/mL (≈ 177 µM) | 34.6 µg/mL (≈ 95.8 µM) | 8 µg/mL (≈ 22.1 µM) |  | 16 µg/mL (≈ 44.3 µM) | 16 µg/mL (≈ 44.3 µM) | 14.4 µg/mL (≈ 39.9 µM) | 
